Screening results from PubChem.
CCR6 antag – CCR6 (human) receptor antagonism; P51684; CHO-K1 CCR6 PathHunter beta-arrestin, luminescence, CCL20-stimulated; inhibition, % at 20 µM; actives 0.49% (n = 340,000);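 active = compounds whose inhibition of the agonist-driven luminescence signal at 20 µM reaches about 50%, limit read from the data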;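 also: cells stimulated with CCL20 at 14 nM final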
EBI2 block – blocks human EBI2 receptor beta-arrestin signaling; P32249; EBI2 beta-arrestin recruitment, luminescence, 7a,25-OHC stimulated; actives 0.81% (n = 360,000); inhibition, % at 5 µM; in the data active = inhibition above about 38%;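 also: enzyme fragment complementation signal reports receptor beta-arrestin coupling in cells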
APJ antagonist – APJ receptor antagonism; CHO-K1 APJ beta-arrestin complementation, luminescence; AID 2521; actives 0.32% (n = 330,000); inhibition, % at 20 µM; P35414;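 active = inhibition above about 40% at 20 µM, limit read from the data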;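 also: cells challenged with 10 nM apelin-13 agonist together with compound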
Target sequence (P35414 whole entry, looked up): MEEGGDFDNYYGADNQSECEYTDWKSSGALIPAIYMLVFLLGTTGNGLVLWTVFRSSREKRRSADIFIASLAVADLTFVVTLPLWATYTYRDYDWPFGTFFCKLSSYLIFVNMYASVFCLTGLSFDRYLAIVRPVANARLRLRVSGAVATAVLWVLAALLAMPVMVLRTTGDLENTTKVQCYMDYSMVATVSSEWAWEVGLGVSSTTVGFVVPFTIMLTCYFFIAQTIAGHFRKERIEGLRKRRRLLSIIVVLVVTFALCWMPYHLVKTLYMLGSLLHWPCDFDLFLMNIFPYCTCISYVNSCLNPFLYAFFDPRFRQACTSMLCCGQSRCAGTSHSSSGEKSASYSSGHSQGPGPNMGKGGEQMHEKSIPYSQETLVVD
APJ ag – APJ receptor agonism; P35414; AID 2520; activation, % at 20 µM; CHO-K1 APJ PathHunter beta-arrestin, luminescence; 0% DMSO wells, 100% apelin; actives 0.11% (n = 330,000);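 active = activation more than six SD over the plate average, tested at 20 µM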
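assay system = CHO-K1 APJ beta-arrestin complementation cell line | input = cell density 1000 per well | dosing = compound 20 µM once, DMSO 1% | timing = compound 90 min 25 °C, reagent 1 h | measured by = luminescence from split beta-galactosidase complementation, Galacton Star/Emerald II substrate | read-out basis = APJ agonist activity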
CXCR6 inh – blocks human CXCR6 beta-arrestin recruitment; O00574; CHO-K1 PathHunter CXCR6 beta-arrestin, luminescence; actives 0.36% (n = 360,000); AID 602244; inhibition, % at 20 µM; in the data active = inhibition above about 34%, passing the limit was not always enough;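 also: antagonist mode with CXCL16 agonist at 10 nM final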
HTR2A ag – agonists of mouse serotonin 5-HT2A receptor (HTR2A); P35363; actives 0.66% (n = 360,000); CHO-K1 mHTR2A beta-arrestin complementation, luminescence; percent of 30 µM serotonin response; AID 624169; activation, % at 7.6 µM;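 active = activation above a run cutoff, the mean activation of all tested compounds plus 3 SD, cut at about 14% in these data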
EBI2 antag conf – confirmation of human EBI2 receptor antagonists. shares compounds with EBI2 block. EBI2 beta-arrestin luminescence, 7a,25-OHC antagonism. inhibition, % at 5 µM. actives 29% (n = 2,400). AID 651997;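 active = inhibition of at least 50%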
EBI2 agonist – activates EBI2, counter-screen for EBI2 antagonists; EBI2-expressing cells, agonist mode, luminescence, 60 min; 0% vehicle, 100% 7α,25-dihydroxycholesterol control; AID 652000; activation, % at 5 µM; 2,400 tested, under 10 active; shares compounds with EBI2 block;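 active = activation of at least 50%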
bGal counter – counter-screen for EBI2 antagonists: E. coli beta-galactosidase inhibition | inhibition, % at 5 µM | actives 1% (n = 2,400) | AID 652176 | purified beta-galactosidase, luminescent Galacton Star, 15 min | shares compounds with EBI2 block;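 active = replicate-average signal at least 3 plate SD below neutral wells, shown as high inhibition, flagging enzyme-inhibiting false positives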;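 also: higher means stronger loss of beta-gal luminescence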
Of the large screens only hits and unclear results are named; the others gave an inactive call (follow-up assays come after a bar, where shown). A selection: hits, their analogues and other compounds. The true share with any hit is near 2.1%.

COC(=O)c1ccc(-c2nn(C)c(=O)c3ccccc23)cc1	none
CCOc1cc2[nH]c(=S)n(CCCOC)c(=O)c2cc1OCC	none
CCC(C)(C)C1CCc2[nH]nc(C(=O)NC3CCCCC3)c2C1 (configuration not stated)	EBI2 block 42.8 | EBI2 antag conf inactive | EBI2 agonist inactive | bGal counter inactive
Cc1ccc(OCC(=O)N2CCN(C(=O)c3ccco3)CC2)cc1	EBI2 block 52 | EBI2 antag conf inactive | EBI2 agonist inactive | bGal counter inactive
Cc1ccc(NCCNc2ccc(C)cc2)cc1	EBI2 block 47 | EBI2 antag conf 58 | EBI2 agonist inactive | bGal counter inactive
CC1(c2ccccc2)NC(=O)N(CC(=O)Nc2cc(S(=O)(=O)N3CCOCC3)ccc2Cl)C1=O (configuration not stated)	none
O=C(Cc1ccc(S(=O)(=O)N2CCCCC2)cc1)NCc1ccc(Cl)cc1	none
O=C(Nc1ccc(Cl)cc1)N1CCC(c2nc(-c3ccc(F)cc3)no2)CC1	EBI2 block 53 | EBI2 antag conf inactive | EBI2 agonist inactive | bGal counter inactive
O=[N+]([O-])c1ccccc1N=Nc1ccc(O)cc1O	none (no result: APJ antagonist, APJ ag)
Cc1ccc(C(=O)NCCOc2ccc(Cl)cc2)cc1	EBI2 block 51 | EBI2 antag conf inactive | EBI2 agonist inactive | bGal counter inactive
CC1CCCCN1C(=O)COC(=O)CSc1ccc(C(N)=O)cc1[N+](=O)[O-] (configuration not stated)	none (no result: APJ antagonist, APJ ag)
CCN(CC)CCSc1nnc2c3cc(F)ccc3n(Cc3ccccc3)c2n1	EBI2 block 56 | EBI2 antag conf inactive | EBI2 agonist inactive | bGal counter inactive
Cc1nc(CS(=O)(=O)c2ccccc2)cc(Sc2ccc(Cl)cc2Cl)n1	EBI2 block 75 | EBI2 antag conf 53 | EBI2 agonist inactive | bGal counter inactive
Cc1ccc(/C=N/NC(=O)CN2CCN(Cc3ccccc3Cl)CC2)o1	none
O=C(NC(=S)NNC(=O)c1ccccc1O)c1cccs1	none
c1ccc(Cc2nn3c(COc4ccccc4)nnc3s2)cc1	EBI2 block 60 | EBI2 antag conf inactive | EBI2 agonist inactive | bGal counter inactive
O=C1NC(Cc2ccccc2)c2nc3cc(F)c(F)cc3c(=O)n2-c2cc3ccccc3cc21 (configuration not stated)	EBI2 block 44 (no result: CCR6 antag, APJ antagonist, APJ ag) | EBI2 antag conf inactive | EBI2 agonist inactive | bGal counter inactive
COc1ccc(-c2cn(Cc3cccc(OC)c3)nn2)cc1	EBI2 block 43 | EBI2 antag conf inactive | EBI2 agonist inactive | bGal counter inactive
C=CCn1c(=O)c2ccc(C(=O)NCc3ccccc3)cc2n(Cc2cccc(Cl)c2)c1=O	EBI2 block 55 | EBI2 antag conf inactive | EBI2 agonist inactive | bGal counter inactive
O=C(/C=C/c1cccc(F)c1)OCC(=O)c1ccc[nH]1	none
Cc1ccc(S(=O)(=O)N2CCN(C(=O)COC(=O)CNC(=O)c3ccc(Cl)cc3Cl)CC2)c(C)c1	none (no result: APJ antagonist, APJ ag)
Cc1ccc(/C=C/C(=O)OCC(=O)NCCN2C(=O)CSC2=O)o1	none
CC1CCN(C(=O)CSc2nnc(Cc3cccn3C)n2CCc2ccccc2)CC1	EBI2 block 47 | EBI2 antag conf inactive | EBI2 agonist inactive | bGal counter inactive
COc1ccc(C(CCN2CCN(c3ccccc3)CC2)c2c(OC)cc(OC)c3c(-c4ccccc4)cc(=O)oc23)cc1 (configuration not stated)	none
Nc1nnc(SCC(=O)OCC(=O)c2ccccc2)s1	none
COc1ccc(-n2cc(-c3ccc(Cl)cc3)[nH]c2=S)cc1	EBI2 block 91 | EBI2 antag conf 72 | EBI2 agonist inactive | bGal counter inactive
Cc1ccc(-n2nnnc2-c2ccco2)cc1	none
O=C(/C=C/c1ccco1)N1CCN(S(=O)(=O)/C=C/c2ccccc2)CC1	EBI2 block 79 | EBI2 antag conf inactive | EBI2 agonist inactive | bGal counter inactive
O=C(N/C(=C/c1cccc([N+](=O)[O-])c1)C(=O)N1CCCCC1)c1ccco1	none
Cc1ccc(OCCNC(=O)Cc2ccc(F)cc2)cc1	EBI2 block 50 | EBI2 antag conf inactive | EBI2 agonist inactive | bGal counter inactive
CCc1ccc(N2CC(C(=O)Nc3ccc(S(=O)(=O)N4CCOCC4)cc3)CC2=O)cc1 (configuration not stated)	EBI2 block 52.3 | EBI2 antag conf inactive | EBI2 agonist inactive | bGal counter inactive
C[C@H]1CN([C@@H](C)CO)C(=O)c2cccc(NC(=O)Nc3ccc(C(F)(F)F)cc3)c2O[C@@H]1CN(C)C(=O)Nc1ccc(F)cc1	none
COc1ccc(/C=C/C(=O)Nc2ccc(OC)nc2)cc1	EBI2 block 44 | EBI2 antag conf inactive | EBI2 agonist inactive | bGal counter inactive
O=C1C=C(c2ccc(Cl)c(C(F)(F)F)c2)C[C@@H](c2ccc(F)cc2)C1	none
CSc1ccc(/C=N/NC(=O)CN2CCN(Cc3ccc(C)cc3)CC2)cc1	EBI2 block 45 | EBI2 antag conf inactive | EBI2 agonist inactive | bGal counter inactive
O=C(O)c1cc2ccc3cccc4ccc(c1)c2c34	none
CCc1ccc(CNC(=O)C2CCN(S(=O)(=O)N3CCC4(CC3)OCCO4)CC2)cc1	EBI2 block 47.2 | EBI2 antag conf inactive | EBI2 agonist inactive | bGal counter inactive
Cc1ccccc1N=Nc1ccc(O)c2ncccc12	none (no result: APJ antagonist, APJ ag)
CCCn1c(=O)c(C(=O)Nc2cccc(C)n2)c(O)c2ccccc21	none
Cc1ccc(/C=C/C(=O)OCC(=O)NC(=O)NCc2ccccc2)cc1	EBI2 block 46 | EBI2 antag conf inactive | EBI2 agonist inactive | bGal counter inactive
Cc1ccccc1NC(=O)c1cccc(NC(=O)CCC(=O)O)c1	none
O=C(NC1CCCCCCC1)c1cccc(Cl)c1	none
CCc1ccc(/C=C\C(=O)N2CCCC2)cc1	EBI2 block 46.8 | EBI2 antag conf inactive | EBI2 agonist inactive | bGal counter inactive
O=C(CSc1cnc2ccccc2n1)NC1CCCC1	none
COC(=O)[C@@]12C[C@@H](CC(=O)NCCCCc3ccccc3)C(=O)N(Cc3ccc4c(c3)OCO4)C1=CCC(C)(C)C2	EBI2 block 35 (no result: CCR6 antag, APJ antagonist, APJ ag, CXCR6 inh) | EBI2 antag conf inactive | EBI2 agonist inactive | bGal counter inactive
